Laboratory results: ChEMBL document CHEMBL1136656, “Synthesis and Biological activity of kappa opioid receptor agonists. Part 2: preparation of 3-aryl-2-pyridone analogues generated by solution- and solid-phase parallel synthesis methods” (Bioorg Med Chem Lett, 2003)

Columns and labels:
[1] = molecular target: Delta-type opioid receptor (Homo sapiens, UniProt P41143); assay: Inhibition of [125I]deltorphin binding to human delta opioid receptor from membranes of HEK293 cells; assay type: cell membranes
How it was run: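 Displacement of [125I]-Deltorphin from membranes of HEK293 cells overexpressing human delta opioid receptor, read by classical filter binding. IC50 came from full dose–response curves on purified material, in single determinations.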

[2] = molecular target: T1, Kappa-type opioid receptor (Homo sapiens, UniProt P41145); assay: Inhibition of [125I]-(D-Pro10)-Dynorphin A binding to human kappa opioid receptor from membranes of HEK293 cells; assay type: cell membranes
How it was run: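 Classical filter binding on membranes from HEK293 cells overexpressing human kappa opioid receptor, measuring displacement of [125I]-(D-Pro10)-Dynorphin A. Purified compounds were run as full dose–response curves and reported as mean IC50 ± SEM. Crude or partially purified mixtures were screened at a single concentration for percent inhibition of radioligand binding.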

Mu-type opioid receptor = Mu-type opioid receptor (Homo sapiens, UniProt P35372); assay: Inhibition of [125I]Enkephalin binding to human mu opioid receptor from membranes of HEK293 cells; assay type: cell membranes
How it was run: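 Filter binding on membranes of HEK293 cells overexpressing human mu opioid receptor, measuring displacement of [125I]-Enkephalin. IC50 came from full dose–response curves on purified material, in single determinations.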

[3] = molecular target: T1, Kappa-type opioid receptor; assay: Effective dose for agonistic activity towards human kappa opioid receptor from membranes of HEK293 cells was determined by radiolabeled [35S]GTP-gamma-S, assay; assay type: functional, cell membranes
[4] = molecular target: T1, Kappa-type opioid receptor; assay: Inhibitory concentration against [125I]-(D-Pro10)-Dynorphin A binding to human kappa opioid receptor from membranes of HEK293 cells; assay type: cell membranes; conditions: concentration not given here
How it was run: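 Filter binding on membranes from HEK293 cells overexpressing the human kappa opioid receptor. Displacement of [125I]-(D-Pro10)-Dynorphin A was measured, with full dose–response curves on purified material. IC50 is the mean of determinations, quoted with SEM.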

T1 sequence (P41145 whole entry): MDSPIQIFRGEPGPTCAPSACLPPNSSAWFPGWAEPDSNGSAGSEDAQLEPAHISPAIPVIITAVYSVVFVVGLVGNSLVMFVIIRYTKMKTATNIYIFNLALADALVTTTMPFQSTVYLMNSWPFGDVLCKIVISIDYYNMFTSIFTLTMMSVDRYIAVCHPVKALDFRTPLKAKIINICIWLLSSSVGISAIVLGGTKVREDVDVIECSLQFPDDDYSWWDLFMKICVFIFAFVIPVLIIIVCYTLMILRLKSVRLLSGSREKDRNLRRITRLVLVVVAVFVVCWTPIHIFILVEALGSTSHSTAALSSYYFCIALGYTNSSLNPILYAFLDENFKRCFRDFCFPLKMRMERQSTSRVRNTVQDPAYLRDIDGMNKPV
Delta-type opioid receptor, sequence (P41143 whole entry): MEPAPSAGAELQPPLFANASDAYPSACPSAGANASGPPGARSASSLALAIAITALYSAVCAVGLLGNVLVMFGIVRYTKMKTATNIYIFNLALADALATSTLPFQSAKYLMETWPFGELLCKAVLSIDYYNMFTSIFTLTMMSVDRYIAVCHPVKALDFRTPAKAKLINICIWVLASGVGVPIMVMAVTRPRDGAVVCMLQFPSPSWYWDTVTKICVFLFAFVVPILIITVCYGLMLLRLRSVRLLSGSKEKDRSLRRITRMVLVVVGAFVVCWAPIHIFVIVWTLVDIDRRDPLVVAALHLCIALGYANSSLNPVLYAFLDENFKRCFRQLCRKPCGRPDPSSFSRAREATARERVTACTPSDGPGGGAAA
Mu-type opioid receptor, sequence (P35372 whole entry): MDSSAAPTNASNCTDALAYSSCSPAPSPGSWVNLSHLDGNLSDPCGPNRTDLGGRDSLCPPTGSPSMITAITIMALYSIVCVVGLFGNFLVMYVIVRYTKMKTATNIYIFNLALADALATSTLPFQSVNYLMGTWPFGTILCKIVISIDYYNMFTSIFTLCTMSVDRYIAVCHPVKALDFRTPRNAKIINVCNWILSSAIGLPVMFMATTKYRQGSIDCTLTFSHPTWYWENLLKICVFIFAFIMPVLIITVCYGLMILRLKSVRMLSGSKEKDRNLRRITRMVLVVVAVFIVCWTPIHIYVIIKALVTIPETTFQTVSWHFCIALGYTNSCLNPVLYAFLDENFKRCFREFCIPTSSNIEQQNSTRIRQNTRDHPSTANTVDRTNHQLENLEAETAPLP

Row | inhibition [4] [%] | Structure (SMILES) | IC50 [1] [µM] | IC50 [2] [µM] | IC50 (Mu-type opioid receptor) [µM] | ED50 [3] [µM] | IC50 ([1]; hek293) [µM] | IC50 (Mu-type opioid receptor; hek293) [µM]
1 |  | Cc1ccc(Nc2cccn(C(CN3CCCC3)c3ccccc3)c2=O)cc1 (stereo unspecified) | > 10 | 0.094 |  |  |  | 
2 |  | CC(=O)c1ccc(-c2cccn(C(CN3CCC(O)C3)c3ccccc3)c2=O)s1 (stereo unspecified) | > 10 | 0.038 | > 10 |  |  | 
3 |  | O=c1c(-c2ccccc2)nccn1C(CN1CCCC1)c1ccccc1 (stereo unspecified) |  | 2.45 |  |  |  | 
4 |  | COc1ccc(OC)c(-c2cccn(C(CN3CCC(O)C3)c3ccccc3)c2=O)c1 (stereo unspecified) | > 10 | 0.0069 | 2.22 |  |  | 
5 |  | O=c1c(-c2ccc(C(F)(F)F)cc2)cccn1C(Cn1ccnc1)c1ccccc1 (stereo unspecified) |  | > 10 |  |  |  | 
6 |  | O=C1COc2ccc(C(CN3CCCC3)n3cccc(-c4ccc(C(F)(F)F)cc4)c3=O)cc2N1 (stereo unspecified) | > 10 | 0.057 | > 10 |  |  | 
7 |  | O=c1c(-c2cccc(OC(F)(F)F)c2)cccn1C(CN1CCC(O)C1)c1ccccc1 (stereo unspecified) | > 10 | 0.022 | > 5 |  |  | 
8 |  | O=c1c(-c2ccccc2)ccnn1C(CN1CCCC1)c1ccccc1 (stereo unspecified) |  | 0.55 |  |  |  | 
9 |  | O=c1c(Nc2ccc(C(F)(F)F)cc2)cccn1C(CN1CCCC1)c1ccccc1 (stereo unspecified) | > 10 | 0.082 | 10 |  |  | 
10 |  | Cc1cc(-c2cccn(C(CN3CCC(O)C3)c3ccccc3)c2=O)ccc1F (stereo unspecified) | > 10 | 0.0084 | > 5 |  |  | 
11 |  | O=c1c(-c2cccc(CO)c2)cccn1C(CN1CCC(O)C1)c1ccccc1 (stereo unspecified) | > 10 | 0.0096 | > 5 |  |  | 
12 |  | O=c1c(-c2ccc(Cl)cc2Cl)cncn1C(CN1CCCC1)c1ccccc1 (stereo unspecified) | > 10 | 0.041 | 9.6 | 0.615 |  | 
13 |  | Nc1cccc(-c2cccn(C(CN3CCC(O)C3)c3ccccc3)c2=O)c1 (stereo unspecified) | > 10 | 0.025 | 2.91 |  |  | 
14 |  | O=c1c(-c2ccc(C(F)(F)F)cc2)cccn1C(CN1C=CC=CC=N1)c1ccccc1 (stereo unspecified) | > 10 | 1.4 | > 10 |  |  | 
15 |  | COc1ccccc1-c1cccn(C(CN2CCC(O)C2)c2ccccc2)c1=O (stereo unspecified) | > 10 | 0.094 |  |  |  | 
16 |  | O=c1c(-c2ccc(F)cc2)cccn1C(CN1CCC(O)C1)c1ccccc1 (stereo unspecified) | > 10 | 0.033 | > 10 |  |  | 
17 |  | O=c1c(-c2ccccc2)cccn1C(CN1CCC(O)C1)c1ccccc1 (stereo in doubt; 14f) |  | 0.47 |  |  | > 10 | > 10

Row | inhibition [4] [%] | Structure (SMILES) | IC50 [1] [µM] | IC50 [2] [µM] | IC50 (Mu-type opioid receptor) [µM] | ED50 [3] [µM] | IC50 ([1]; hek293) [µM] | IC50 (Mu-type opioid receptor; hek293) [µM]
18 |  | COc1ccc(C(CN2CCCC2)n2cccc(-c3ccc(C(F)(F)F)cc3)c2=O)cc1 (stereo unspecified) | > 10 | 0.32 | > 10 |  |  | 
19 |  | O=C(O)COc1cccc(C(CN2CCCC2)n2cccc(-c3ccc(C(F)(F)F)cc3)c2=O)c1 (stereo unspecified) | 5.6 | 0.42 | > 10 |  |  | 
20 |  | COc1ccc(Cl)cc1-c1cccn(C(CN2CCC(O)C2)c2ccccc2)c1=O (stereo unspecified) | > 10 | 0.053 | 0.19 |  |  | 
21 |  | COc1ccc(F)cc1-c1cccn(C(CN2CCC(O)C2)c2ccccc2)c1=O (stereo unspecified) | 0.46 | 0.0055 | > 10 | 0.032 |  | 
22 |  | O=c1c(Nc2ccccc2)cccn1C(CN1CCCC1)c1ccccc1 (stereo unspecified) |  | > 1 |  |  |  | 
23 |  | O=c1c(-c2ccc(Cl)cc2Cl)cccn1C(CN1CCCC1)c1ccccc1 (stereo unspecified) | > 10 | 0.0023 | 2.1 |  |  | 
24 |  | Cc1ccc(C(C)Nc2cccn(C(CN3CCCC3)c3ccccc3)c2=O)cc1 (stereo unspecified) | > 10 | 0.33 | > 10 |  |  | 
25 |  | CCN(CC)c1ccc(C(CN2CCCC2)n2cccc(-c3ccc(C(F)(F)F)cc3)c2=O)cc1 (stereo unspecified) | > 10 | 3.08 | > 10 |  |  | 
26 | 41 | O=C(O)c1cccc(-c2cccn(C(CN3CCC(O)C3)c3ccccc3)c2=O)c1 (stereo unspecified) |  |  |  |  |  | 
27 |  | CC(=O)c1ccc(-c2cccn(C(CN3CCC(O)C3)c3ccccc3)c2=O)cc1 (stereo unspecified) | > 10 | 0.014 | 1.75 |  |  | 
28 |  | COc1cccc(OC)c1-c1cccn(C(CN2CCC(O)C2)c2ccccc2)c1=O (stereo unspecified) | > 10 | 0.0098 | 3.91 |  |  | 
29 |  | O=c1c(-c2ccc(C(F)(F)F)cc2)cccn1C(CN1CCOCC1)c1ccccc1 (stereo unspecified) | > 10 | 0.7 | > 10 |  |  | 
30 |  | O=c1c(-c2ccc(OC(F)(F)F)cc2)cccn1C(CN1CCC(O)C1)c1ccccc1 (stereo unspecified) | > 10 | 0.0076 | > 5 |  |  | 
31 |  | O=Cc1ccccc1-c1cccn(C(CN2CCC(O)C2)c2ccccc2)c1=O (stereo unspecified) | > 10 | 0.013 |  |  |  | 
32 |  | O=c1c(-c2ccccc2)cccn1C(CN1CCC(O)C1)c1ccccc1 (stereo in doubt; 20a) | > 10 | 0.465 | > 10 |  |  | 
33 |  | O=c1c(-c2ccccc2)cncn1C(CN1CCCC1)c1ccccc1 (stereo unspecified) |  | 1.76 |  |  |  | 
